# Legend:
# Type in all cases: functional
# Mus musculus [1] = experiment: Trypanocidal Activity at I.C.E. value 0.34 when administered subcutaneously.
# Procedure, shortened: (§1)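 Blood-stage T. rhodesiense infection came from a standard inoculum lethal to all untreated mice. Drug was given by subcutaneous injection to groups of five mice. Survival beyond 30 days counted as cure. […] Sub-curative doses scored 0, and data were normalized at each dose.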
# Mus musculus [2] = experiment: Trypanocidal Activity at I.C.E. value 0.38 when administered subcutaneously.; procedure, shortened: as §1
# Mus musculus [3] = experiment: Trypanocidal Activity at I.C.E. value 0.16 when administered subcutaneously.
# Mus musculus [4] = experiment: Trypanocidal Activity at I.C.E. value 0.57 when administered perorally.
# Mus musculus [5] = experiment: Trypanocidal Activity at I.C.E. value 0.52 when administered subcutaneously.; procedure, shortened: as §1
# Mus musculus [6] = experiment: Trypanocidal Activity at I.C.E. value 0.59 when administered subcutaneously.
# Procedure, shortened: (§2)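 Mice, in groups of five per dose, were given a standard inoculum of blood-stage T. rhodesiense that is lethal to all untreated controls, then dosed subcutaneously. Usually 11 dose levels were used (2^n × 0.42 mg/kg).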
# [7] = system: Trypanosoma brucei rhodesiense; experiment: In Vitro measurement of inhibition of thymidine uptake in cell culture of Trypanosoma rhodesiense; conditions: read-out: ID50 (the source's name)
# Procedure, shortened: (§3)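 Parasites harvested from infected rats and incubated 3 h across a drug concentration series, usually 0.1–100 µg/mL. Incorporation of radiolabeled thymidine measured. ID50 is the concentration (µg/mL) producing 50% inhibition.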
# [8] = system: Trypanosoma brucei rhodesiense; experiment: In Vitro measurement of inhibition of leucine uptake in cell culture of Trypanosoma rhodesiense; conditions: read-out: ID50 (the source's name)
# Procedure, shortened: (§4)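 Trypanosomes harvested from infected rats, cultured 3 h with several concentrations of drug, usually 0.1–100 µg/mL. Radiolabeled L-leucine uptake measured. ID50 is the concentration in µg/mL giving 50% inhibition of incorporation.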
# Mus musculus [9] = experiment: Trypanocidal Activity at I.C.E. value 0.67 when administered subcutaneously.; procedure, shortened: as §2
# [10] = system: Trypanosoma brucei rhodesiense; experiment: In Vitro measurement of inhibition of thymidine uptake in cell culture of Trypanosoma rhodesiense.; conditions: read-out: ID50 (the source's name); procedure, shortened: as §3
# [11] = system: Trypanosoma brucei rhodesiense; experiment: In Vitro measurement of inhibition of Leucine uptake in cell culture of Trypanosoma rhodesiense.; conditions: read-out: ID50 (the source's name); procedure, shortened: as §4
# Mus musculus [12] = experiment: Trypanocidal Activity at I.C.E. value 0.71 when administered subcutaneously.; procedure, shortened: as §2
# Mus musculus [13] = experiment: Trypanocidal Activity at I.C.E. value 0.36 when administered subcutaneously.
# Mus musculus [14] = experiment: Trypanocidal Activity at I.C.E. value 0.45 when administered subcutaneously.; procedure, shortened: as §1
# Mus musculus [15] = experiment: Trypanocidal Activity at I.C.E. value 0.32 when administered subcutaneously.; procedure, shortened: as §1
# Mus musculus [16] = experiment: Trypanocidal Activity at I.C.E. value 0.57 when administered subcutaneously.; procedure, shortened: as §2
# Mus musculus [17] = experiment: Trypanocidal Activity at I.C.E. value 0.29 when administered subcutaneously.; procedure, shortened: as §1
# Mus musculus [18] = experiment: Trypanocidal Activity at I.C.E. value 0.24 when administered subcutaneously.; procedure, shortened: as §1
compound,measurement,setting,value
C[n+]1c(-c2ccc(C(N)=S)cc2)cn2ccccc21.Cc1ccc(S(=O)(=O)[O-])cc1,CD50,Mus musculus [1],53 mg/kg
Br.CC(Cc1ccncc1)NC(=N)N/N=C/c1ccc(-c2cn3ccccc3[n+]2C)cc1.[Br-] (stereo not drawn),CD50,Mus musculus [2],0.8 mg/kg
Br.CCSc1ccc2n(c1)cc(-c1ccc(/C=N/NC(=N)SC)cc1)[n+]2C.[Br-],CD50,Mus musculus [3],106 mg/kg
Br.Cc1ccn2cc(COc3ccc(/C=N/NC(=N)N)cc3)[n+](C)c2c1.[Br-],CD50,Mus musculus [4],6.6 mg/kg
same,CD50,Mus musculus [5],0.2 mg/kg
Br.C[n+]1c(COc2ccc(/C=N/NC(=N)NO)cc2)cn2cc(C(F)(F)F)ccc21.[Br-],CD50,Mus musculus [6],6.6 mg/kg
Br.Cc1ccn2cc(-c3ccc(/C=N/NC4=NCCCN4)cc3)[n+](C)c2c1.[Br-],IC50,[7],0.7 µg/mL
same,IC50,[8],1.1 µg/mL
same,CD50,Mus musculus [9],0.1 mg/kg
same,CD50,Mus musculus [4],6.6 mg/kg
Br.C/N=C(\NC)N/N=C/c1ccc(OCc2n(C)c3ccccc3[n+]2C)cc1.[Br-],CD50,Mus musculus [1],3.3 mg/kg
Br.C[n+]1c(-c2ccc(/C=N/NC(=N)NCCN3CCOCC3)cc2)cn2ccccc21.[Br-],IC50,[10],2.3 µg/mL
same,IC50,[11],11.7 µg/mL
same,CD50,Mus musculus [2],0.8 mg/kg
Br.Cc1ccn2cc(-c3ccc(/C=N/NC(=N)NO)cc3)[n+](C)c2c1.[Br-],IC50,[7],0.9 µg/mL
same,IC50,[8],0.7 µg/mL
same,CD50,Mus musculus [12],0.2 mg/kg
Br.C/N=C(/N/N=C/c1ccc(-c2cn3ccc(C)cc3[n+]2C)cc1)SC.[Br-],CD50,Mus musculus [2],26 mg/kg
Br.CCCNC(=N)N/N=C/c1ccc(-c2cn3ccccc3[n+]2C)cc1.[Br-],CD50,Mus musculus [6],0.1 mg/kg
Br.CCNC(=N)N/N=C/c1ccc(OCc2cn3c(C)cccc3[n+]2C)cc1.[Br-],CD50,Mus musculus [5],0.4 mg/kg
C[n+]1cscc1COc1ccc(/C=N/NC(=N)N2CCCC2)cc1.Cc1ccc(S(=O)(=O)O)cc1.Cc1ccc(S(=O)(=O)[O-])cc1,IC50,[7],2.2 µg/mL
same,IC50,[8],0.7 µg/mL
same,CD50,Mus musculus [3],13 mg/kg
Br.CC/N=C(\NCC)N/N=C/c1ccc(OCc2cn3cc(C)ccc3[n+]2C)cc1.[Br-],CD50,Mus musculus [13],1.6 mg/kg
Br.Cc1c(-c2ccc(/C=N/NC(=N)N)cc2)[n+](C)c2ccccn12.[Br-],CD50,Mus musculus [14],0.2 mg/kg
Br.Cc1ccn2cc(COc3ccc(/C=N/NC(=N)N4CCCC4)cc3)[n+](C)c2c1.[Br-],CD50,Mus musculus [15],0.4 mg/kg
Br.CCNC(=N)N/N=C/c1ccc(-c2cn3ccc(C)cc3[n+]2C)cc1.[Br-],CD50,Mus musculus [4],13 mg/kg
same,CD50,Mus musculus [16],0.1 mg/kg
C[n+]1c(-c2ccc(/C=N/NC(=N)NO)cc2)cn2ccsc21.Cc1ccc(S(=O)(=O)O)cc1.Cc1ccc(S(=O)(=O)[O-])cc1,IC50,[7],2 µg/mL
same,IC50,[8],1.7 µg/mL
same,CD50,Mus musculus [5],0.8 mg/kg
Br.C=CC[n+]1c(-c2ccc(/C=N/NC(=N)N)cc2)cn2ccccc21.[Br-],CD50,Mus musculus [13],0.4 mg/kg
Br.Cn1c(COc2ccc(/C=N/NC3=NCCCN3)cc2)[n+](C)c2ccccc21.[Br-],IC50,[7],4.4 µg/mL
same,IC50,[8],> 10 µg/mL
same,CD50,Mus musculus [4],6.6 mg/kg
same,CD50,Mus musculus [5],1.6 mg/kg
Cc1ccc2n(c1)cc(-c1ccc(C(=N)NO)cc1)[n+]2C.[Cl-],CD50,Mus musculus [3],106 mg/kg
CCSc1ccc2n(c1)cc(-c1ccc(/C=N/Nc3nc(N)nc(N)n3)cc1)[n+]2C.Cc1ccc(S(=O)(=O)[O-])cc1,IC50,[7],0.6 µg/mL
same,IC50,[8],> 10 µg/mL
same,CD50,Mus musculus [12],1.6 mg/kg
Cc1ccc(S(=O)(=O)[O-])cc1.Cn1cc[n+](C)c1/C=C/c1ccc(/C=N/NC(=O)c2ccc(N)cc2)cc1,CD50,Mus musculus [15],26 mg/kg
Cc1ccc2n(c1)cc(-c1ccc(/C=N/Nc3cc(N)[nH]n3)cc1)[n+]2C.[Br-],IC50,[7],> 10 µg/mL
same,IC50,[8],> 10 µg/mL
same,CD50,Mus musculus [17],26 mg/kg
Br.C/N=C(/NC)N/N=C/c1ccc(OCc2cn3c(C)cccc3[n+]2C)cc1.[Br-],CD50,Mus musculus [15],3.3 mg/kg
Br.Cn1cc[n+](C)c1COc1ccc(/C=N/NC(=N)N)cc1.[Br-],CD50,Mus musculus [3],6.6 mg/kg
C[n+]1c(-c2ccc(/C=N/NC(N)=S)cc2)cn2ccccc21.Cc1ccc(S(=O)(=O)[O-])cc1,CD50,Mus musculus [18],106 mg/kg
Br.CC(Cc1c[nH]cn1)NC(=N)N/N=C/c1ccc(-c2cn3ccccc3[n+]2C)cc1.[Br-] (stereo not drawn),CD50,Mus musculus [2],1.6 mg/kg
